Tests used:
[1] = target: T1, Adenosine receptor A1 (Homo sapiens, UniProt P30542); assay: Displacement [3H]DPCPX from of human adenosine A1 receptor expressed in CHO cells in presence of GTP; format: cell-based
T1 sequence (P30542 whole entry): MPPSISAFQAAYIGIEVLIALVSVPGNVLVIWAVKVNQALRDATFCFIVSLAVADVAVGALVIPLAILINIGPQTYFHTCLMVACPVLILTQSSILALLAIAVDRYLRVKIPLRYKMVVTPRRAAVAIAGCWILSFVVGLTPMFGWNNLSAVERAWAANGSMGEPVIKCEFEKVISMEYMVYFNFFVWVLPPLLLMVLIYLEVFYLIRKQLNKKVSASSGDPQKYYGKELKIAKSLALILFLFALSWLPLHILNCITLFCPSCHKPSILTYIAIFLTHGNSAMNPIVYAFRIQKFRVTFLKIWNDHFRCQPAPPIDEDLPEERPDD
Procedure, shortened: (§1)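 CHO-hA1 membranes (20 μg/mL protein), competition against [3H]DPCPX with or without 100 μM GTP. Incubation in 50 mM Tris-HCl pH 7.4, 90 min at 25 °C, after adenosine deaminase pretreatment. Nonspecific binding with 10 μM DPCPX. GF/B filtration, scintillation counting. Ki values for high- and low-affinity states taken from the biphasic curve without GTP.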

[2] = target: T2, Adenosine receptor A1 (Rattus norvegicus, UniProt P25099); assay: Displacement of [3H]CCPA from adenosine A1 receptor in rat brain cortical membrane by liquid scintillation counting; format: cell membranes
T2 sequence (P25099 whole entry): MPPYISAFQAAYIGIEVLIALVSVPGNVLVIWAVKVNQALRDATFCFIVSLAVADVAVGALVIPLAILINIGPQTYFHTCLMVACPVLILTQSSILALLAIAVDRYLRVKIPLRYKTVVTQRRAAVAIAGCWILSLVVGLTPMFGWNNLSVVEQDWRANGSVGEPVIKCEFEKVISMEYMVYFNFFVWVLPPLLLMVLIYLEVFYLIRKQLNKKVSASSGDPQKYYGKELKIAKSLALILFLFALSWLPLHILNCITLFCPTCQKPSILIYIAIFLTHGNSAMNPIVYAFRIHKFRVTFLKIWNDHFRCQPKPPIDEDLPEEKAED
Procedure, shortened: (§2)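 Rat cortical membranes (ca. 70 μg/mL protein), pretreated with 0.2 IU/mL adenosine deaminase, incubated with [3H]CCPA in 50 mM Tris-HCl pH 7.4 for 90 min at 25 °C. Nonspecific binding with 10 μM 2-chloroadenosine. GF/B filtration, scintillation counting.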

[3] = target: T3, Adenosine receptor A1 (Rattus norvegicus) (UniProt P25099); assay: Displacement of [3H]CCPA from adenosine A1 receptor in rat brain cortical membrane at 100 uM by liquid scintillation counting; format: cell membranes; procedure, shortened: as §2
T3 sequence (whole entry): T2 sequence (P25099 whole entry)

[4] = target: Adenosine receptor A2a (Rattus norvegicus) (UniProt P30543); assay: Displacement of [3H]MSX-2 from A2A receptor in rat brain striatal membrane at 100 uM by liquid scintillation counting; format: cell membranes
Procedure, shortened: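 Rat striatal membranes (ca. 70 μg/mL protein), pretreated with 0.2 IU/mL adenosine deaminase, incubated with [3H]MSX-2 in 50 mM Tris-HCl pH 7.4 for 30 min at 25 °C. Nonspecific binding with 50 μM NECA. Filtration on GF/B filters presoaked in 0.3% polyethylenimine, scintillation counting. Percent inhibition at 100 μM, n = 3.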

[5] = target: T3, Adenosine receptor A1 (Rattus norvegicus); assay: Agonist activity at adenosine A1 receptor in rat cortical membrane by [35S]GTPgammaS binding assay relative to control; format: functional, cell membranes
Procedure, shortened: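 Rat cortical membranes (7 μg/tube) incubated 45 min at 25 °C with 0.1-0.5 nM [35S]GTPγS in 50 mM Tris-HCl pH 7.4 with 1 mM EDTA, 5 mM MgCl2, 1 mM DTT, 10 μM GDP, 100 mM NaCl, 2 IU/mL adenosine deaminase, 0.5% BSA. Nonspecific binding with 10 μM unlabeled GTPγS. Filtration, scintillation counting; stimulation expressed as percent of basal.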

[6] = target: T2, Adenosine receptor A1; assay: Agonist activity at adenosine A1 receptor in rat cortical membrane by [35S]GTPgammaS binding assay; format: functional, cell membranes
[7] = target: T1, Adenosine receptor A1; assay: Displacement [3H]DPCPX from of human adenosine A1 receptor at high affinity state expressed in CHO cells; format: cell-based; procedure, shortened: as §1
[8] = target: T1, Adenosine receptor A1; assay: Displacement [3H]DPCPX from of human adenosine A1 receptor at low affinity state expressed in CHO cells; format: cell-based; procedure, shortened: as §1
[9] = species: Rattus norvegicus; assay: Displacement of [3H]flunitrazepam from GABAA receptor in rat brain cortical membrane at 10 uM; format: cell membranes

Sequence of Adenosine receptor A2a (Rattus norvegicus) (P30543 whole entry): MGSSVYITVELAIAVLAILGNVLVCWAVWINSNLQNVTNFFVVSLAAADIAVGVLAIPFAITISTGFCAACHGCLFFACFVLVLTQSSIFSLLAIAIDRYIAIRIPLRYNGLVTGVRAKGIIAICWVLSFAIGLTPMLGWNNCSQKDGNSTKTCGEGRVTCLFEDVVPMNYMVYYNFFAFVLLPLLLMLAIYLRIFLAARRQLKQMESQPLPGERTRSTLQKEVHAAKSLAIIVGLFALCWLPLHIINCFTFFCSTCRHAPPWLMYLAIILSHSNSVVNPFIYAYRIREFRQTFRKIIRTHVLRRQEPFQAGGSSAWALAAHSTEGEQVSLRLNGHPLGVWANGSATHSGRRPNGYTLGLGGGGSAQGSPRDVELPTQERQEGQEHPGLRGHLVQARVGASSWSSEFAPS

Compound	inhibition [3]	inhibition [4]	Activity [5]	also measured
COc1cc([C@H]2OC[C@](O)(Cc3ccc(O[C@@H]4O[C@H](CO)[C@@H](O)[C@H](O)[C@H]4O)c(OC)c3)[C@@H]2COC[C@H]2O[C@@](CO)(O[C@H]3O[C@H](CO)[C@@H](O)[C@H](O)[C@H]3O)[C@@H](O)[C@@H]2O)ccc1O	80%	49%	126%	Ki [1]: 31 µM; Ki [2]: 5.28 µM; EC50 [6]: 3.98 µM; Ki [7]: 26 nM; Ki [8]: 23.6 µM
OC[C@H]1O[C@@H](n2cnc3c(NC4CCCC4)ncnc32)[C@H](O)[C@@H]1O	–	–	193%	–
COc1cc([C@H]2OC[C@](O)(Cc3ccc(O[C@@H]4O[C@H](CO)[C@@H](O)[C@H](O)[C@H]4O)c(OC)c3)[C@]2(O)CO)ccc1O	29%	0%	–	–
Cn1c(=O)c2c(ncn2C)n(C)c1=O	–	58%	–	–
COc1cc([C@H]2OC[C@H](Cc3ccc(O[C@@H]4O[C@H](CO)[C@@H](O)[C@H](O)[C@H]4O)c(OC)c3)[C@]2(O)CO)ccc1O	29%	11%	–	–
COc1cc([C@H]2OC[C@H]3[C@@H]2CO[C@@H]3c2ccc(O[C@@H]3O[C@H](CO)[C@@H](O)[C@H](O)[C@H]3O)c(OC)c2)ccc1O[C@@H]1O[C@H](CO)[C@@H](O)[C@H](O)[C@H]1O	–	–	–	Activity [9]: 23%

Source: ChEMBL document CHEMBL1150660, “Lignans isolated from valerian: identification and characterization of a new olivil derivative with partial agonistic activity at A(1) adenosine receptors” (J Nat Prod, 2002)
